In PMC6028938 (Neurobiology of disease, 2018):

Tests used:
[1] = mice, delivered in drinking water or by IP injection; cited from earlier work
PKA CαM120A [2] = target: T1, PKA CαM120A (Mus musculus, UniProt P05132, M121A); type: biochemical
PKA CαM120A [3] = target: T1, PKA CαM120A; assay: Atxn1 2Q/2Q; type: cell-based
CαM120A = CαM120A (Mus musculus, UniProt P05132, M121A); assay: 1-NM-PP1 delivered in vivo; conditions: cage drinking water or intra-cerebro-ventricular injections, data not shown
PKA = conditions: cited from earlier work
Atxn1[66Q] and Atxn1[2Q] = assay: GSK690693 treatment in Atxn1 66Q/2Q cerebellar slice cultures; type: cell-based, mouse; conditions: 10 μM
endogenous human ATXN1 = assay: SCA1 patient iPSC-derived neuronal cells, western blot of ATXN1; type: cell-based; conditions: 10 μM, two-day treatment
Method in brief: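 NPCs differentiated 7 days in DMEM/F12 with 100 ng/ml FGF8, 200 ng/mL SHH and 1:100 N2; β-III tubulin-stained. Treated 2 days with 10 μM test compound, lysed in Tris-Triton buffer. Western blot: MoAb-17 (1 ng/μl) for pS776, 11750 for total ATXN1, GAPDH-normalised.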

mice = conditions: mouse
MSK = conditions: read-out: IC50 as MSK inhibitor; cited from earlier work
[4] = tested on: RFP-ATXN1[82Q] in DAOY cells; assay: Live cell imaging of DAOY cells stably expressing RFP-ATXN1[82Q]; type: cell-based, human
Method in brief: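 DAOY cells stably carrying RFP-ATXN1[82Q]-IRES-YFP, grown on 35 mm plates and moved to imaging chambers heated to 37 °C. At time zero, 10 nM test compound or DMSO vehicle was added. Brightfield and RFP images were taken every 2 minutes on an inverted fluorescence microscope.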

PKA pathway = conditions: postnatal day 7 ATXN1[82Q] mouse cerebellar slices; cited from earlier work
[5] = 20 μM 1-NM-PP1, three-day incubation, vs no treatment or DMSO
[6] = one day of exposure, P10 slices

CC(C)(C)n1nc(Cc2cccc3ccccc23)c2c(N)ncnc21 [1-NM-PP1]
blood brain barrier crossing [1]: cross the blood brain barrier | inhibition of S776 phosphorylation (PKA CαM120A [2]; 10 μM 1-NM-PP1, the highest dose tested): Subtle inhibition | level of Atxn1[2Q] protein (PKA CαM120A [3]; [5]): failed to affect | phosphorylation of pan-PKA substrates (PKA CαM120A [3]; [5]): failed to affect | inhibition of CαM120A in vivo (CαM120A): failed

CCn1c(-c2nonc2N)nc2c(C#CC(C)(C)O)ncc(OC[C@H]3CCCNC3)c21 [GSK690693, 4-[2-(4-Amino-1,2,5-oxadiazol-3-yl)-1-ethyl-7-[(3S)-3-piperidinylmethoxy)-1H-imidazo[4,5-c]pyridin-4-yl]-2-methyl-3-butyn-2-ol]
IC50s for AGC kinase family members including PKA (in words) (PKA): nanomolar | S776 phosphorylation status (MoAB-17 blot) (Atxn1[66Q] and Atxn1[2Q]; by 5 days of treatment): decrease in pS776 | phosphorylation of other cerebellar proteins with PKA consensus site RRX(S/T) (pan-PKA substrates antibody) (Atxn1[66Q] and Atxn1[2Q]; by one day of treatment): Inhibition | reduction of Atxn1[2Q] level (Atxn1[66Q] and Atxn1[2Q]; five days): 68% | reduction of Atxn1[66Q] level (Atxn1[66Q] and Atxn1[2Q]; five days): 70% | reduction of Atxn1[2Q] level (Atxn1[66Q] and Atxn1[2Q]; [6]): 22% | reduction of Atxn1[66Q] level (Atxn1[66Q] and Atxn1[2Q]; [6]): 29% | reduction of Atxn1[2Q] level (Atxn1[66Q] and Atxn1[2Q]; three days): 54% | reduction of Atxn1[66Q] level (Atxn1[66Q] and Atxn1[2Q]; three days): 56% | reduction of endogenous ATXN1 levels (endogenous human ATXN1): 44% | concentration that blocks ATXN1[30Q]-S776 phosphorylation (PKA CαM120A [2]; Cα M120A cerebellar extracts as kinase source): ≤ 10 nM | amount of Atxn1[2Q] protein (PKA CαM120A [3]; 10 μM GSK690693, two days): significantly decreased | pan-PKA substrate phosphorylation (PKA CαM120A [3]; 10 μM GSK690693, two days): dramatically decreased | toxicity in vivo (mice): very toxic with treated mice having seizures

CCn1c(-c2nonc2N)nc2cncc(CNC3CCNCC3)c21 [SB-747651A]
inhibitory activity towards PKA relative to MSK (less) (PKA): approximately 10 fold | IC50 (MSK): 11 nM

CN[C@@H]1C[C@H]2O[C@@](C)([C@@H]1OC)n1c3ccccc3c3c4c(c5c6ccccc6n2c5c31)C(=O)NC4 [Staurosporine]
RFP-ATXN1[82Q] signal ([4]; 10 nM staurosporine, as early as two minutes post-treatment, continued to decrease out to six minutes, 37 °C): substantially diminished | fluorescently tagged ATXN1[82Q] detectability ([4]; after four minutes of exposure to staurosporine): no longer detectable

C=C[C@@]1(C)CC(=O)[C@]2(O)[C@@]3(C)[C@@H](O)CCC(C)(C)[C@@H]3[C@H](O)[C@H](OC(C)=O)[C@@]2(C)O1 [forskolin]
dendritic morphology of cerebellar slices (PKA pathway): enhanced dendritic morphological abnormalities
